From ChEMBL document CHEMBL4680079, “Discovery of a Quinoline-4-carboxamide Derivative with a Novel Mechanism of Action, Multistage Antimalarial Activity, and Potent in Vivo Efficacy” (J Med Chem, 2016)
Values after ≈ are worked out from the molar mass of the structure shown.

Key:
Plasmodium falciparum [1] = test: Antiplasmodial activity against chloroquine-sensitive Plasmodium falciparum 3D7 infected in human red blood cells assessed as growth inhibition by SYBR Green fluorescence assay; type: functional, organism-based, RBC; conditions: 3D7, Erythrocyte
Summary of the method: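 P. falciparum 3D7 grown in 5% human red cells in RPMI 1640 (pH 7.3) with 0.5% Albumax II, hypoxanthine and gentamicin at 37°C under 1% O₂/3% CO₂. Growth measured by SYBR green fluorescence (ex 485/em 528 nm), with mefloquine as assay control. EC50 calculated.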

[2] = Intrinsic clearance in CD1 mouse liver microsomes at 0.5 uM in presence of NADPH incubated upto 30 mins by UPLC-MS/MS analysis; type: ADME, Microsome; conditions: 0.5 h
Summary of the method: (§1)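 Compound at 0.5 μM incubated with female CD1 mouse, male Sprague-Dawley rat or pooled human liver microsomes (0.5 mg/mL, 50 mM potassium phosphate, pH 7.4). Reaction started with excess NADPH. Samples taken at 0-30 min, quenched in acetonitrile, analysed by UPLC-MS/MS. Verapamil used as control, single time course.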

[3] = Kinetic aqueous solubility of the compound by laser nephelometry; type: physicochemical; conditions: read-out: Kinetic_solubility
Summary of the method: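 Kinetic solubility measured by laser nephelometry. DMSO serial dilutions diluted into water to give final 100–5 μg/mL at 1.0% DMSO. Read immediately, in triplicate aliquots.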

[4] = Permeability of the compound at 10 uM incubated for 5 hrs by UPLC-MS/MS analysis based PAMPA method; type: ADME; conditions: read-out: permeability
Summary of the method: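 PAMPA run on a lipid-oil-lipid tri-layer filter at pH 7.4. Compound at 10 μM in PBS (DMSO ≤5%) in donor wells, PBS in acceptor wells, kept 5 h at room temperature. Both compartments quantified by UPLC-MS/MS. Data accepted only when recovery exceeded 70%.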

HepG2 = test: Antiproliferative activity against human HepG2 cells assessed as reduction in cell viability; type: cell-based
Plasmodium falciparum [5] = test: Antiplasmodial activity against drug resistant Plasmodium falciparum W2 by [3H]hypoxanthine incorporation assay; type: functional, organism-based
Summary of the method: (§2)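 Strains (K1, W2, 7G8, TM90C2A, D6, V1/S resistant; NF54 sensitive) cultured by the Trager and Jensen method; EC50 determined in vitro from [3H]hypoxanthine incorporation.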

Plasmodium falciparum [6] = test: Antiplasmodial activity against drug resistant Plasmodium falciparum K1 by [3H]hypoxanthine incorporation assay; type: functional, organism-based; summary of the method: as §2
Plasmodium falciparum [7] = test: Antiplasmodial activity against drug resistant Plasmodium falciparum […] [3H]hypoxanthine incorporation assay; type: functional, organism-based; summary of the method: as §2
Plasmodium berghei [8] = test: Antiplasmodial activity against Plasmodium berghei ookinete form assessed as growth inhibition incubated for 22 hrs by GFP-based fluorescence microscopic analysis; type: functional, organism-based
Plasmodium yoelii = test: Antiplasmodial activity against Plasmodium yoelli liver stage forms; type: functional, organism-based
Plasmodium falciparum [9] = test: Antiplasmodial activity against late stage (IV/V) Plasmodium falciparum NF54 gametocytes transfected with GFP-LUC assessed as growth inhibition incubated for 72 hrs by mitotracker Red-CMXROS dye based fluorescence microscopic analysis; type: functional, organism-based; conditions: NF54, 72 h
Summary of the method: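 NF54 pfs16-LUC-GFP stage IV–V gametocytes (10% parasitaemia, 0.1% haematocrit) exposed to compound in 0.4% DMSO, three concentrations per log, for 72 h at 37°C under 5% CO2/5% O2/90% N2. MitoTracker Red CM-H2Xros then added for 16 h and viable gametocytes counted by imaging.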

MRC5 = test: Antiproliferative activity against human MRC5 cells assessed as reduction in cell viability after 68 hrs by resazurin dye based fluorescence assay; conditions: MRC5, 68 h
Summary of the method: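 MRC-5 fibroblasts plated overnight as monolayers, exposed to compound pre-diluted in MEM for 68 h. Resazurin then added (final 50 μM) for 3 h, fluorescence read at ex 528/em 590 nm. Signal converted to % inhibition against high- and no-inhibition controls. Plates accepted at Z' > 0.5.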

[10] = Intrinsic clearance in Sprague-Dawley rat liver microsomes at 0.5 uM in presence of NADPH incubated upto 30 mins by UPLC-MS/MS analysis; type: ADME, Microsome; conditions: 0.5 h; summary of the method: as §1
[11] = Intrinsic clearance in human liver microsomes at 0.5 uM in presence of NADPH incubated upto 30 mins by UPLC-MS/MS analysis; type: ADME, Microsome; conditions: 0.5 h; summary of the method: as §1
[12] = Protein binding in CD1 mouse plasma measured after 5 hr by UPLC-MS/MS analysis based equilibrium dialysis method; type: ADME, cell-free; conditions: mouse, 5 h
Summary of the method: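 Equilibrium dialysis of female CD1 mouse plasma spiked at 10 μg/mL (12-14 kDa membrane) against isotonic buffer for 5 h at ~37°C with shaking. Unbound fraction taken as the buffer/plasma peak-area ratio by UPLC-MS/MS. n=6 replicates, run in triplicate.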

[13] = target: Voltage-gated inwardly rectifying potassium channel KCNH2 (Homo sapiens, UniProt Q12809); test: Inhibition of human ERG by IonWorks patch-clamp electrophysiology method
Voltage-gated inwardly rectifying potassium channel KCNH2, sequence (Q12809 whole entry): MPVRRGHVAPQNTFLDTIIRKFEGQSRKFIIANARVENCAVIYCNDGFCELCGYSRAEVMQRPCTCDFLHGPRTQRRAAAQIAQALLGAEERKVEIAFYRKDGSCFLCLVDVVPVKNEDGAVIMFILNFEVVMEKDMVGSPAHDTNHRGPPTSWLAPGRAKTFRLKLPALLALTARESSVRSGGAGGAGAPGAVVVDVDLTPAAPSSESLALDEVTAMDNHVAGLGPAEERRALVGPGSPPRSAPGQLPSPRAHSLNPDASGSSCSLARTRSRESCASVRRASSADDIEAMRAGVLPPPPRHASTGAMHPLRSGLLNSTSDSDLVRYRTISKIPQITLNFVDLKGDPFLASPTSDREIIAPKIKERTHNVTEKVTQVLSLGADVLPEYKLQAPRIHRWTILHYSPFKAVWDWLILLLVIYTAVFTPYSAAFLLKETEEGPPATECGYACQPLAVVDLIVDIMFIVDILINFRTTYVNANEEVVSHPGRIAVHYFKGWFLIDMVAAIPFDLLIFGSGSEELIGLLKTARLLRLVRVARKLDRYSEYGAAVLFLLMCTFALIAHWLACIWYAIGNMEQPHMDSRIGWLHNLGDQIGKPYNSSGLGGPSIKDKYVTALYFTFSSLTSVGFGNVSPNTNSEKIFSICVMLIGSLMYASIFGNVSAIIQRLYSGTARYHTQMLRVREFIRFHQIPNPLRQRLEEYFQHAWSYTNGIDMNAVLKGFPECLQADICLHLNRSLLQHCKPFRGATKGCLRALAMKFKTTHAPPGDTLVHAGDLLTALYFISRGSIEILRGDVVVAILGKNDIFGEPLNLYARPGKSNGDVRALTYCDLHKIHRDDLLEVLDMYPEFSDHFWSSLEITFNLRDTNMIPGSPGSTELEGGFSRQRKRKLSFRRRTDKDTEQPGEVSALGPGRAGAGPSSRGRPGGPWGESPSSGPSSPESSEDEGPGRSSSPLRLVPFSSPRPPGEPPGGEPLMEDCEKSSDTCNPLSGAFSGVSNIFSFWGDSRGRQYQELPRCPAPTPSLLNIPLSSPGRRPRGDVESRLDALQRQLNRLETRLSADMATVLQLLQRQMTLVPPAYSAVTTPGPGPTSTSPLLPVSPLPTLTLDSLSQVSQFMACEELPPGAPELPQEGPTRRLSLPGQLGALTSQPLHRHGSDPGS
Summary of the method: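 hERG K⁺ channel inhibition measured by IonWorks patch-clamp electrophysiology. Eight-point concentration-response curves made from 3-fold serial dilutions down from the maximum final assay concentration. Each curve generated on 2 occasions.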

[14] = Clearance in NMRI mouse blood at 3 mg/kg, iv administered as bolus dose by UPLC-MS/MS analysis; type: ADME, organism-based
Summary of the method: (§3)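 Intravenous bolus solution, 3 mg free base/kg (5 mL/kg; 10% DMSO, 90% saline), given to female NMRI mice (n=3). Compound level in blood determined by UPLC-MS/MS. PK parameters derived from the blood concentration-time curve.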

[15] = Volume of distribution at steady state in NMRI mouse at 3 mg/kg, iv administered as bolus dose by UPLC-MS/MS analysis; type: ADME, organism-based; conditions: in vivo, read-out: Vdss; summary of the method: as §3
[16] = Half-life in NMRI mouse at 3 mg/kg, iv administered as bolus dose by UPLC-MS/MS analysis; type: ADME, organism-based; conditions: in vivo; summary of the method: as §3
[17] = Cmax in NMRI mouse at 10 mg/kg, po administered as gavage by UPLC-MS/MS analysis; type: ADME, organism-based; set-up: route oral, dose 10 mg/kg; conditions: in vivo
Summary of the method: (§4)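 Female NMRI mice (n=3) dosed by oral gavage as a solution at 10 mg free base/kg (10 mL/kg; vehicle 5 or 10% DMSO, 40% PEG400). Blood levels measured by UPLC-MS/MS. Parameters derived from the blood concentration-time curve.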

[18] = AUC in NMRI mouse at 10 mg/kg, po administered as gavage by UPLC-MS/MS analysis; type: ADME, organism-based; set-up: dose 10 mg/kg; conditions: in vivo; summary of the method: as §4
[19] = Tmax in NMRI mouse at 10 mg/kg, po administered as gavage by UPLC-MS/MS analysis; type: ADME, organism-based; conditions: in vivo; summary of the method: as §4
[20] = Oral bioavailability in NMRI mouse at 10 mg/kg administered via gavage by UPLC-MS/MS analysis; type: ADME, organism-based; conditions: in vivo; summary of the method: as §4
Plasmodium berghei [21] = test: Antiplasmodial activity against Plasmodium berghei ANKA infected in NMRI mouse assessed as reduction in parasitemia at 30 mg/kg, po QD for 4 days; type: functional; set-up: scale not given: the % may be the effect or the level left; conditions: time 4 day
Summary of the method: (§5)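 Female NMRI mice (n=3 per group, randomized, not blinded) infected with GFP-transfected P. berghei ANKA. Oral dosing once daily for 4 days in 10% DMSO/40% PEG400/50% water or HPMC suspension vehicle. Parasitaemia measured by flow cytometry on blood collected 96 h after infection. Mice watched for toxicity over 4 h post-dose each day.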

Plasmodium berghei [22] = test: Antiplasmodial activity against Plasmodium berghei ANKA infected in NMRI mouse assessed as survival days at 30 mg/kg, po QD for 4 days; type: functional; conditions: time 4 day
Plasmodium berghei [23] = test: Antiplasmodial activity against Plasmodium berghei ANKA infected in NMRI mouse assessed as reduction in parasitemia at 10 mg/kg, po QD for 4 days; type: functional; set-up: scale not given: the % may be the effect or the level left; conditions: time 4 day; summary of the method: as §5
Plasmodium berghei [24] = test: Antiplasmodial activity against Plasmodium berghei ANKA infected in NMRI mouse assessed as survival days at 10 mg/kg, po QD for 4 days; type: functional; conditions: time 4 day
Plasmodium berghei [25] = test: Antiplasmodial activity against Plasmodium berghei infected in NMRI mouse assessed as reduction in parasitemia at 3 mg/kg, po QD for 4 days; type: functional; set-up: scale not given: the % may be the effect or the level left; conditions: time 4 day; summary of the method: as §5
Plasmodium berghei [26] = test: Antiplasmodial activity against Plasmodium berghei ANKA infected in NMRI mouse assessed as survival days at 3 mg/kg, po QD for 4 days; type: functional; conditions: time 4 day
Plasmodium berghei [27] = test: Antiplasmodial activity against Plasmodium berghei ANKA infected in NMRI mouse assessed as reduction in parasitemia at 1 mg/kg, po QD for 4 days; type: functional; set-up: scale not given: the % may be the effect or the level left; conditions: time 4 day; summary of the method: as §5
Plasmodium berghei [28] = test: Antiplasmodial activity against Plasmodium berghei ANKA infected in NMRI mouse assessed as survival days at 1 mg/kg, po QD for 4 days; type: functional; conditions: time 4 day
Plasmodium berghei [29] = test: Antiplasmodial activity against GFP-transfected Plasmodium berghei ANKA infected in NMRI mouse assessed as reduction in parasitemia by measuring effective dose administered once daily oral dose for 4 days; type: functional; conditions: 96 h, time 4 day; summary of the method: as §5
[30] = Intrinsic clearance in rat hepatocytes; type: ADME, cell-based, Hepatocyte
[31] = Hepatic extraction in rat during hepatic portal vein study; type: ADME; conditions: read-out: ERH
Plasmodium falciparum [32] = test: Antiplasmodial activity against drug resistant Plasmodium falciparum 7G8 by [3H]hypoxanthine incorporation assay; type: functional, organism-based; summary of the method: as §2
Plasmodium falciparum [33] = test: Antiplasmodial activity against drug resistant Plasmodium falciparum TM90C2A by [3H]hypoxanthine incorporation assay; type: functional, organism-based; summary of the method: as §2
Plasmodium falciparum [34] = test: Antiplasmodial activity against drug resistant Plasmodium falciparum D6 by [3H]hypoxanthine incorporation assay; type: functional, organism-based; summary of the method: as §2
Plasmodium falciparum [35] = test: Antiplasmodial activity against drug resistant Plasmodium falciparum V1/S by [3H]hypoxanthine incorporation assay; type: functional, organism-based; summary of the method: as §2

CN(CCN1CCCC1)C(=O)c1cc(-c2ccc(CN3CCOCC3)cc2)nc2ccc(F)cc12
EC50 (Plasmodium falciparum [1]): 87 nM | CLH [2]: < 0.5 mL/min/g | solubility kinetic [3]: > 210 µM | Papp at 5 h, 10 µM [4]: 13.7 ×10⁻⁶ cm/s | EC50 (HepG2): > 50000 nM

O=C(NCCN1CCCC1)c1cc(NCCC2CCOCC2)nc2ccc(Cl)cc12
EC50 (Plasmodium falciparum [5]): 0.6 nM | EC50 (Plasmodium falciparum [6]): 0.8 nM | EC50 (Plasmodium falciparum [7]): 0.5 nM | EC50 (Plasmodium berghei [8]): 14 nM | EC50 (Plasmodium yoelii): 1 nM | EC50 (Plasmodium falciparum [9]): 39 nM | EC50 (Plasmodium falciparum [1]): 6 nM | EC50 (MRC5): 31000 nM | CLH [2]: 2 mL/min/g | solubility kinetic [3]: 230 µM (≈ 99.1 µg/mL) | Papp at 5 h, 10 µM [4]: 4.8 ×10⁻⁶ cm/s | CLH [10]: 0.8 mL/min/g | CLH [11]: 1 mL/min/g | PPB [12]: 77% | IC50 [13]: > 11000 nM | clearance [14]: 34 mL/min/kg | Vd [15]: 7.4 L/kg | half-life [16]: 2.9 h | Cmax [17]: 193 ng/mL | AUC [18]: 1210 ng·h/mL | Tmax [19]: 0.5 h | bioavailability [20]: 23% | Activity (Plasmodium berghei [21]): 99.9% | Survival (Plasmodium berghei [22]): 10 days | Activity (Plasmodium berghei [23]): 99.9% | Survival (Plasmodium berghei [24]): 8 days | Activity (Plasmodium berghei [25]): 98% | Survival (Plasmodium berghei [26]): 6 days | Activity (Plasmodium berghei [27]): 90% | Survival (Plasmodium berghei [28]): 7 days | ED90 (Plasmodium berghei [29]): 1 mg/kg | CLH [30]: 3 mL/min/g | hepatic extraction ratio [31]: 0.76 | EC50 (Plasmodium falciparum [32]): 0.7 nM | EC50 (Plasmodium falciparum [33]): 0.5 nM | EC50 (Plasmodium falciparum [34]): 0.7 nM | EC50 (Plasmodium falciparum [35]): 0.9 nM
